17 compounds from ChEMBL document CHEMBL3784994, “Systematic comparison of the mono-, dimethyl- and trimethyl 3-hydroxy-4(1H)-pyridones - Attempted optimization of the orally active iron chelator, deferiprone” (Eur J Med Chem, 2016) can be followed below.

Data set [1] has as its system Liver microsome. Kind of data set: Drug metabolism in human liver microsomes assessed as glucuronidation at 10 uM after 24 hrs by mass spectrophotometry in presence of NADPH and UDPGA. The class given is ADME. The procedure, abridged:
(§1)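 Pooled mixed-gender human liver microsomes (1 mg/mL) with 10 µM hydroxypyridinone in 100 mM PBS, with NADPH and UDPGA systems. Incubated at 37°C for 24 h with gentle shaking, in triplicate; the blank omitted microsomes. Stopped with 4% phosphoric acid and internal standard added, then centrifuged. Cation-exchange SPE, then UPLC–tandem MS on C18 to identify metabolites and quantify % metabolized.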
(In general: Liver microsomes are a subcellular fraction often used to study metabolism.)

The nature of data set [2]: Binding affinity to iron(3) assessed as pFe3+ values after 5 mins. The procedure, abridged: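 Spectrophotometric titration of ligand with iron(III) in 0.1 M KCl, using a 50 mm path cuvette. KOH was added in 0.1 pH unit steps. After readings were stable (<0.001 pH unit over 3 s), there was a 5 min equilibration, then the spectrum was recorded. Constants were fitted with pHab. pFe3+ was computed at total Fe3+ 1 µM, total ligand 10 µM, pH 7.4.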

Data set [3] is described as follows: Octanol-water partition coefficient, log P of the compound by shake-flask method. The class given is physicochemical. The procedure, abridged:
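Shake-flask partition between n-octanol and 25 mM MOPS, pH 7.4, at 25°C. Buffered solution and octanol were mixed at different ratios, stirred vigorously for 15 s, and separated by centrifugation. Aqueous UV absorbance was read before and after partition. P = (A0−A1)Vaq/(A1Vo).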

A short description of data set [4]: Binding affinity to iron(3) assessed as pFe3+ values after 10 to 30 mins.
The test system of data set [5] is Liver microsome. Description: Drug metabolism in human liver microsomes assessed as hydroxylation at 10 uM after 24 hrs by mass spectrophotometry in presence of NADPH and UDPGA. Type of data set: ADME. Put shortly:
as §1

As usually defined, the logP is the decadic logarithm of the partition coefficient of the neutral form, usually between octanol and water. A high value points to higher lipophilicity. `Cc1cn(C)cc(O)c1=O`: in data set [1], the Drug metabolism entry is recorded as “metabolite_detected”. In addition, the Activity in data set [2] was determined as 20.5. Moreover, the logP in data set [3] was -0.93.
On to `Cn1ccc(=O)c(O)n1`, for which the log partition coefficient (logP) in data set [3] was -0.85. For the same compound, in data set [4], the Activity worked out at 14.8.
In data set [3], `Cc1cc(=O)c(F)c[nH]1` had a logP of -0.51.
For the compound `Cn1cc(O)c(=O)cn1`, the logP in data set [3] is -0.85. Further, in data set [4], the Activity came out at 17.2.
Consider `COc1c[nH]cc(C)c1=O`, for which the logP in data set [3] is -0.51.
Still for that read-out and setting: under `Cn1cc(O)c(=O)c(F)c1` stands -0.85.
Consider `Cc1c[nH]cc(O)c1=O`, for which the Drug metabolism result in data set [1] and in data set [5] was “metabolite_detected” throughout. Besides, in data set [2], the Activity was 20.1. In data set [3], this compound registered a logP of -0.59.
On to `Cc1[nH]cc(C)c(=O)c1O`, for which the Drug metabolism result in data set [1] was “metabolite_detected”. Besides, the Activity in data set [2] came to 19.2. The compound further gave a logP in data set [3] of -0.13.
For the compound `Cc1cc(=O)c(O)c[nH]1`, the Activity in data set [2] stood at 20.1. In data set [3], the logP was -0.73.
Consider `Cn1ccc(=O)c(O)c1F`, for which the logP in data set [3] is -0.85.
Turning to `Cc1c(O)c(=O)ccn1C` [DEFERIPRONE], the Drug metabolism entry in data set [1] and in data set [5] was “metabolite_detected” throughout. In addition, the Activity in data set [2] came out at 20.7; in data set [4] it was 20.6.
Turning to `COc1cn(C)cc(C)c1=O`, in data set [3], the logP was -0.85.
Same read-out and setting: under `COc1c[nH]cc(CN(C)C)c1=O` stands -0.85.
Same read-out and setting: as for `COc1c[nH]ccc1=O`, the figure is -0.85.
On to `Cc1cn(C)c(C)c(O)c1=O`, for which the Drug metabolism result in data set [1] is reported as “metabolite_detected”. The Activity in data set [2] amounted to 19.7. This compound gave a logP in data set [3] of -0.51.
Turning to `Cc1nccc(O)c1O`, the Drug metabolism result in data set [1] and in data set [5] was “metabolite_detected” in each case. In data set [2], the Activity amounted to 20.2. The compound further returned a logP in data set [3] of -0.58.
Take `Cc1cc(=O)c(O)cn1C`: the Drug metabolism result in data set [1] is given as “metabolite_detected”. Moreover, the Activity in data set [2] worked out at 20.4. The logP in data set [3] was -1.19.
